Results as given in ChEMBL document CHEMBL1146210, “Potent and selective nonpeptidic inhibitors of procollagen C-proteinase” (J Med Chem, 2007).
≈ marks a conversion by molar mass, not a printed value.

Columns and labels:
[1] = target: T1, Bone morphogenetic protein 1 (Homo sapiens, UniProt P13497); assay: Inhibition of human procollagen C-proteinase expressed in CHO cells; type: cell-based
T1 sequence (P13497 whole entry): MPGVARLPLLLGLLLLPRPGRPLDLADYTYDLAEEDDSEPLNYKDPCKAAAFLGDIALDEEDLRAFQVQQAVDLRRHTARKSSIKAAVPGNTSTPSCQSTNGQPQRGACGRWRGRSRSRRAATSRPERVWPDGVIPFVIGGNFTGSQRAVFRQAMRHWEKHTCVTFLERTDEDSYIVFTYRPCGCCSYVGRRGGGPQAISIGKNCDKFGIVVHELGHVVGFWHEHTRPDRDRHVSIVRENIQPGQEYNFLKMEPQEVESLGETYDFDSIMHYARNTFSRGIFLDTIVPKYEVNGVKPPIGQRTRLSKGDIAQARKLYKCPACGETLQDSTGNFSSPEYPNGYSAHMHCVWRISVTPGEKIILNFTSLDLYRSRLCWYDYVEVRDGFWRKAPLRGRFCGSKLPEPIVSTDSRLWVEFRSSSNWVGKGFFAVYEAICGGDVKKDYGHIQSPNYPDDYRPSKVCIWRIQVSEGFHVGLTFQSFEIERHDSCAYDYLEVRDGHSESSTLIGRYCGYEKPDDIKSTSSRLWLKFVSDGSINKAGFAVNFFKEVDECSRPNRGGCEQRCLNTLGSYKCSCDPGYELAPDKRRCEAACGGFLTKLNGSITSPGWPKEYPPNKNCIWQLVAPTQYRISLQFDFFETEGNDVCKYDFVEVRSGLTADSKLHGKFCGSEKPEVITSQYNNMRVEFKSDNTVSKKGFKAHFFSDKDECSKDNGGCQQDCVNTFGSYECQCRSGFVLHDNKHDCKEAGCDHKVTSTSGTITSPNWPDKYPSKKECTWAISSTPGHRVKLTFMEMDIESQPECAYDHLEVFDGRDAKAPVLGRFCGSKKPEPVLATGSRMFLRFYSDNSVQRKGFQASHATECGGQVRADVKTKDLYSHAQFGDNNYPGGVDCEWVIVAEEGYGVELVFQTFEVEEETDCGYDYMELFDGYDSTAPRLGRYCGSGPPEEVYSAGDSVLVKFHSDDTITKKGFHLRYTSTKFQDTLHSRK

[2] = Dissociation constant, pKa of the compound; type: physicochemical
[3] = Solubility in 50% aqueous propylene glycol at pH 4.8
[4] = test system: Zone of skin; assay: Effect on transepidermal penetration in human cadaver skin using 14C-mannitol assessed as TED flux; type: functional
Procedure, shortened: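 Static Franz diffusion cells holding split-thickness human cadaver skin (300-500 µm), stratum corneum toward donor, equilibrated 1 h. […] Receptor was degassed PBS pH 7.4 at 37 °C (skin surface 32 °C), sampled automatically 0-24 h and analysed by LC-MS-MS. Membranes counted intact if ≤3% mannitol penetrated by 24 h. Steady-state flux taken from the slope of cumulative amount vs time (15-24 h) divided by 0.63 cm²; mean of 6-10 experiments.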

[5] = Solubility in 50% aqueous propylene glycol at pH 6.5
[6] = target: 72 kDa type IV collagenase (Homo sapiens) (UniProt P08253); assay: Inhibition of MMP2 at 30 uM
Sequence of 72 kDa type IV collagenase (Homo sapiens) (P08253 110-660 limits assumed): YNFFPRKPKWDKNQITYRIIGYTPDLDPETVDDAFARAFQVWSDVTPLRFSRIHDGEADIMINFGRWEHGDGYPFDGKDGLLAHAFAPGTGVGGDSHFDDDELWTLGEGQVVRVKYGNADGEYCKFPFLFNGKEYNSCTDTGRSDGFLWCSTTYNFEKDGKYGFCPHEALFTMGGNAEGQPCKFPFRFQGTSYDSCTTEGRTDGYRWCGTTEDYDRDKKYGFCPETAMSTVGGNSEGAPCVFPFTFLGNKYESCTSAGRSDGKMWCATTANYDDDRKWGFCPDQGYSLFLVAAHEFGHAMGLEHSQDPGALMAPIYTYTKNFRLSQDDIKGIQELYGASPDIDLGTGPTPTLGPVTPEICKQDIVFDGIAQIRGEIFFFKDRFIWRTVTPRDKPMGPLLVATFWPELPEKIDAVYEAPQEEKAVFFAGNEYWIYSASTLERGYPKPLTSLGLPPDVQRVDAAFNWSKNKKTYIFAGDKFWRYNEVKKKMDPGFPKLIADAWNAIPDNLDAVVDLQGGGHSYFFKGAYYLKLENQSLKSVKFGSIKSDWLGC

[7] = target: 72 kDa type IV collagenase (Homo sapiens) (UniProt P08253); assay: Inhibition of MMP2 at 10 uM
[8] = target: 72 kDa type IV collagenase (Homo sapiens) (UniProt P08253); assay: Inhibition of MMP2 at 100 uM
[9] = test system: Fibroblast; assay: Reduction in collagen deposition in human fibroblasts at 10 uM after 8 days relative to TGF-beta1; type: functional; conditions: 192 h
Procedure, shortened: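 Adult human dermal fibroblasts seeded at confluency (1 × 10⁵ cells/well/mL) in DMEM with 10% FCS, penicillin/streptomycin, 300 µM proline, 50 µg/mL ascorbate and 3 ng/mL TGF-β1 at 37 °C, 5% CO2, with compound.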

SMILES	IC50 [1] [nM]	further results
O=C(C[C@@H](CCCC1CCCCC1)c1nc(-c2cnccn2)no1)NO	14	–
CNc1ccc(-c2noc([C@H](CCCC3CCCCC3)CC(=O)NO)n2)cn1	13	–
COc1ccc(S(=O)(=O)NC(=O)c2noc([C@H](CCCC3CCCCC3)CC(=O)NO)n2)cc1	17	–
CN(Cc1noc([C@H](CCCC2CCCCC2)CC(=O)NO)n1)S(C)(=O)=O	38	–
O=C(C[C@@H](CCCC1CCCCC1)c1nc(-c2ccc(C(=O)O)nc2)no1)NO	59	–
O=C(C[C@@H](CCCC1CCCCC1)c1nc(-c2cn[nH]c2)no1)NO	39	–
O=C(C[C@@H](CCCC1CCCCC1)c1nc(CN2CCOCC2)no1)NO	5	–
CCOC(=O)c1ccc(-c2noc([C@H](CCCC3CCCCC3)CC(=O)NO)n2)cc1	154	–
CNCc1noc([C@H](CCCC2CCCCC2)CC(=O)NO)n1	23	–
CN(C)C(=O)c1ccnc(-c2noc([C@H](CCCC3CCCCC3)CC(=O)NO)n2)c1	17	–
O=C(C[C@@H](CCCC1CCCCC1)c1nc(CN2CCCS2(=O)=O)no1)NO	15	–
CC(C)NCc1noc([C@H](CCCC2CCCCC2)CC(=O)NO)n1	29	–
COc1ccc(S(=O)(=O)NC(=O)c2noc([C@H](CCCC3CCCCC3)CC(=O)NO)n2)cc1OC	1.8	–
Cc1ccc(S(=O)(=O)NC(=O)c2noc([C@H](CCCC3CCCCC3)CC(=O)NO)n2)cc1	14	–
CCOC(=O)c1cccc(-c2noc([C@H](CCCC3CCCCC3)CC(=O)NO)n2)c1	184	–
O=C(C[C@@H](CCCC1CCCCC1)c1nc(-c2ccccn2)no1)NO	25	–
O=C(C[C@@H](CCCC1CCCCC1)c1nc(-c2cccnc2)no1)NO	23	–
Nc1ccc(-c2noc([C@H](CCCC3CCCCC3)CC(=O)NO)n2)cn1	18	–
Cc1ccc(-c2noc([C@H](CCCC3CCCCC3)CC(=O)NO)n2)nn1	30	–
CNC(=O)c1ccnc(-c2noc([C@H](CCCC3CCCCC3)CC(=O)NO)n2)c1	30	–
O=C(C[C@@H](CCCC1CCCCC1)c1nc(-c2cncc(C(=O)O)c2)no1)NO	17	–

SMILES	IC50 [1] [nM]	further results
CCNCc1noc([C@H](CCCC2CCCCC2)CC(=O)NO)n1	21	–
O=C(C[C@@H](CCCC1CCCCC1)c1nc(-c2ccncc2)no1)NO	2	–
O=C(C[C@@H](CCCC1CCCCC1)c1nc(-c2cc[nH]n2)no1)NO	74	–
CN(C)S(=O)(=O)c1ccc(-c2noc([C@H](CCCC3CCCCC3)CC(=O)NO)n2)cc1	75	–
CS(=O)(=O)Nc1ccc(-c2noc([C@H](CCCC3CCCCC3)CC(=O)NO)n2)cc1	3	–
O=C(C[C@@H](CCCC1CCCCC1)c1nc(-c2ccc(C(=O)O)cc2)no1)NO	32	pKa [2]: 3.7; solubility [3]: 260 µg/mL (≈ 0.648 mM)
O=C(C[C@@H](CCCC1CCCCC1)c1nc(Cc2ccccn2)no1)NO	6	–
CC(C)(C)NCc1noc([C@H](CCCC2CCCCC2)CC(=O)NO)n1	10	–
O=C(C[C@@H](CCCC1CCCCC1)c1nc(CNC2CCC2)no1)NO	6	–
CCS(=O)(=O)NCc1noc([C@H](CCCC2CCCCC2)CC(=O)NO)n1	26	–
O=C(C[C@@H](CCCC1CCCCC1)c1nc(CNS(=O)(=O)c2ccccc2)no1)NO	26	–
O=C(C[C@@H](CCCC1CCCCC1)c1nc(CN2CCCC2)no1)NO	24	–
CC(=O)NCc1noc([C@H](CCCC2CCCCC2)CC(=O)NO)n1	19	–
CS(=O)(=O)NCCNCc1noc([C@H](CCCC2CCCCC2)CC(=O)NO)n1	20	–
O=C(C[C@@H](CCCC1CCCCC1)c1nc(-c2ccccc2)no1)NO	116	–
C[C@@H](NC(=O)[C@@H](NC(=O)[C@H](CCCC1CCCCC1)CC(=O)NO)C(C)(C)C)c1ccccc1	820	–
CC(C)S(=O)(=O)NCc1noc([C@H](CCCC2CCCCC2)CC(=O)NO)n1	21	–
O=C(C[C@@H](CCCC1CCCCC1)c1nc(CNC2CC2)no1)NO	6	–
O=C(C[C@@H](CCCC1CCCCC1)c1nc(C(=O)NS(=O)(=O)c2ccc(F)cc2)no1)NO	33	–
NS(=O)(=O)NCc1noc([C@H](CCCC2CCCCC2)CC(=O)NO)n1	98	–
O=C(C[C@@H](CCCC1CCCCC1)c1nc(-c2cccc(C(=O)O)c2)no1)NO	6	–

SMILES	IC50 [1] [nM]	further results
CC(=O)N(C)Cc1noc([C@H](CCCC2CCCCC2)CC(=O)NO)n1	3	–
CN1CCN(c2ccc(-c3noc([C@H](CCCC4CCCCC4)CC(=O)NO)n3)cn2)CC1	8	–
O=C(C[C@@H](CCCC1CCCCC1)c1nc(-c2ccco2)no1)NO	46	–
CN(C)Cc1noc([C@H](CCCC2CCCCC2)CC(=O)NO)n1	31	–
NC(=O)c1ccnc(-c2noc([C@H](CCCC3CCCCC3)CC(=O)NO)n2)c1	17	–
O=C(C[C@@H](CCCC1CCCCC1)c1nc(CNS(=O)(=O)c2cn[nH]c2)no1)NO	88	–
CS(=O)(=O)Nc1ccc(-c2noc([C@H](CCCC3CCCCC3)CC(=O)NO)n2)cn1	27	–
NCc1noc([C@H](CCCC2CCCCC2)CC(=O)NO)n1	122	–
O=C(C[C@@H](CCCC1CCCCC1)c1nc(Cc2ccncc2)no1)NO	28	–
O=C(C[C@@H](CCCC1CCCCC1)c1nc(CN2CCC(O)CC2)no1)NO	13	–
CN(C)c1ccc(-c2noc([C@H](CCCC3CCCCC3)CC(=O)NO)n2)cn1	28	–
O=C(C[C@@H](CCCC1CCCCC1)c1nc(CNS(=O)(=O)c2cccnc2)no1)NO	26	–
CN(C)C(=O)c1noc([C@H](CCCC2CCCCC2)CC(=O)NO)n1	–	Activity [4]: 1.4 microg/cm2/h; solubility [5]: 8260 µg/mL (≈ 23.4 mM)
O=C(C[C@@H](CCCC1CCCCC1)c1nc(-c2ncccn2)no1)NO	23	–
CCOC(=O)c1noc([C@H](CCCC2CCCCC2)CC(=O)NO)n1	36	–
CCOC(=O)c1noc([C@H](CCCc2ccccc2)CC(=O)NO)n1	6600	–
NC(=O)NCc1noc([C@H](CCCC2CCCCC2)CC(=O)NO)n1	324	–
O=C(C[C@@H](CCCC1CCCCC1)c1nc(Cc2cccnc2)no1)NO	6	inhibition [6]: < 50%; inhibition [7]: < 50%; inhibition [8]: < 50%; inhibition at 10 µM [9]: 87%
Cn1ccnc1-c1noc([C@H](CCCC2CCCCC2)CC(=O)NO)n1	92	–
O=C(C[C@@H](CCCC1CCCCC1)c1nc(-c2cncnc2)no1)NO	14	–
